What was measured:
[1] = tested on: MDA-MB-231; assay: Cytotoxicity against human MDA-MB-231 cells assessed as cell viability at 30 uM after 48 hrs under normoxic conditions by MTT assay (reference value: 100%); assay type: functional; details: MDA-MB-231, 48 h, read-out: Activity
In short: (§1)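 Cells cultured in high-glucose DMEM with 20% FBS at 37 °C and 5% CO2, seeded at 1x10^4/well, then dosed 24 h later (0–200 μM) for 48 h. Hypoxia: 1% O2, 5% CO2, balance N2 in a hypoxic workstation; normoxia: 20% O2 in air, 5% CO2. MTT (1 mg/ml) for 30 min at 37 °C, formazan dissolved in DMSO, A550. Untreated control set to 100%; quadruplicates, ≥3 cell batches, mean ± S.E.M.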

[2] = tested on: HT-29; assay: Cytotoxicity against human HT-29 cells assessed as cell viability at 200 uM after 48 hrs under normoxic conditions by MTT assay (reference value: 100%); assay type: functional; details: Homo sapiens, HT-29, 48 h; read-out: Activity; in short: as §1
[3] = tested on: PC-3; assay: Cytotoxicity against human PC3 cells assessed as reduction in cell viability after 48 hrs under hypoxic conditions by MTT assay; assay type: functional, cell-based; details: for IC50: PC-3, 48 h; in short: as §1
[4] = target: Carbonic anhydrase 12 (Homo sapiens, UniProt O43570)
[5] = tested on: PC-3; assay: Cytotoxicity against human PC3 cells assessed as cell viability at 100 uM after 48 hrs under normoxic conditions by MTT assay (reference value: 100%); assay type: functional; details: PC-3, 48 h, read-out: Activity; in short: as §1
[6] = target: Carbonic anhydrase 9 (Homo sapiens, UniProt Q16790); assay: Inhibition of carbonic anhydrase 9 (unknown origin) preincubated for 15 mins by stopped flow CO2 hydration assay
[7] = tested on: PC-3; assay: Cytotoxicity against human PC3 cells assessed as reduction in cell viability after 48 hrs under normoxic conditions by MTT assay; assay type: functional, cell-based; details: for IC50: PC-3, 48 h; in short: as §1
[8] = tested on: HT-29; assay: Cytotoxicity against human HT-29 cells assessed as cell viability at 100 uM after 48 hrs under hypoxic conditions by MTT assay (reference value: 100%); assay type: functional; details: Homo sapiens, HT-29, 48 h; read-out: Activity; in short: as §1
[9] = tested on: MDA-MB-231; assay: Cytotoxicity against human MDA-MB-231 cells assessed as reduction in cell viability after 48 hrs under hypoxic conditions by MTT assay; assay type: functional, cell-based; details: for IC50: MDA-MB-231, 48 h; in short: as §1
[10] = tested on: MDA-MB-231; assay: Cytotoxicity against human MDA-MB-231 cells assessed as reduction in cell viability after 48 hrs under normoxic conditions by MTT assay; assay type: functional, cell-based; details: for IC50: MDA-MB-231, 48 h; in short: as §1
[11] = tested on: HT-29; assay: Cytotoxicity against human HT-29 cells assessed as reduction in cell viability after 48 hrs under hypoxic conditions by MTT assay; assay type: functional, cell-based; details: for IC50: HT-29, 48 h; in short: as §1
[12] = tested on: HT-29; assay: Cytotoxicity against human HT-29 cells assessed as reduction in cell viability after 48 hrs under normoxic conditions by MTT assay; assay type: functional, cell-based; details: for IC50: HT-29, 48 h; in short: as §1
[13] = tested on: MDA-MB-231; assay: Cytotoxicity against human MDA-MB-231 cells assessed as cell viability at 200 uM after 48 hrs under hypoxic conditions by MTT assay (reference value: 100%); assay type: functional; details: MDA-MB-231, 48 h, read-out: Activity; in short: as §1
[14] = tested on: PC-3; assay: Cytotoxicity against human PC3 cells assessed as cell viability at 100 uM after 48 hrs under hypoxic conditions by MTT assay (reference value: 100%); assay type: functional; details: PC-3, 48 h, read-out: Activity; in short: as §1
[15] = tested on: HT-29; assay: Cytotoxicity against human HT-29 cells assessed as cell viability at 30 uM after 48 hrs under hypoxic conditions by MTT assay (reference value: 100%); assay type: functional; details: Homo sapiens, HT-29, 48 h; read-out: Activity; in short: as §1
[16] = organism: Homo sapiens; assay: Selectivity ratio of Ki for carbonic anhydrase 2 (unknown origin) to Ki for carbonic anhydrase 9 (unknown origin)
[17] = tested on: MDA-MB-231; assay: Cytotoxicity against human MDA-MB-231 cells assessed as cell viability at 200 uM after 48 hrs under normoxic conditions by MTT assay (reference value: 100%); assay type: functional; details: MDA-MB-231, 48 h, read-out: Activity; in short: as §1
[18] = tested on: PC-3; assay: Cytotoxicity against human PC3 cells assessed as cell viability at 30 uM after 48 hrs under normoxic conditions by MTT assay (reference value: 100%); assay type: functional; details: PC-3, 48 h, read-out: Activity; in short: as §1
[19] = tested on: PC-3; assay: Cytotoxicity against human PC3 cells assessed as cell viability at 30 uM after 48 hrs under hypoxic conditions by MTT assay (reference value: 100%); assay type: functional; details: PC-3, 48 h, read-out: Activity; in short: as §1
[20] = tested on: MDA-MB-231; assay: Cytotoxicity against human MDA-MB-231 cells assessed as cell viability at 30 uM after 48 hrs under hypoxic conditions by MTT assay (reference value: 100%); assay type: functional; details: MDA-MB-231, 48 h, read-out: Activity; in short: as §1
[21] = tested on: HT-29; assay: Cytotoxicity against human HT-29 cells assessed as cell viability at 30 uM after 48 hrs under normoxic conditions by MTT assay (reference value: 100%); assay type: functional; details: Homo sapiens, HT-29, 48 h; read-out: Activity; in short: as §1
[22] = tested on: HT-29; assay: Cytotoxicity against human HT-29 cells assessed as cell viability at 200 uM after 48 hrs under hypoxic conditions by MTT assay (reference value: 100%); assay type: functional; details: Homo sapiens, HT-29, 48 h; read-out: Activity; in short: as §1
[23] = tested on: HT-29; assay: Cytotoxicity against human HT-29 cells assessed as cell viability at 100 uM after 48 hrs under normoxic conditions by MTT assay (reference value: 100%); assay type: functional; details: Homo sapiens, HT-29, 48 h; read-out: Activity; in short: as §1
[24] = tested on: PC-3; assay: Cytotoxicity against human PC3 cells assessed as cell viability at 200 uM after 48 hrs under normoxic conditions by MTT assay (reference value: 100%); assay type: functional; details: PC-3, 48 h, read-out: Activity; in short: as §1
[25] = target: Carbonic anhydrase 1 (Homo sapiens, UniProt P00915); assay: Inhibition of recombinant human cytosolic carbonic anhydrase 1 preincubated for 15 mins by stopped flow CO2 hydration assay
[26] = tested on: MDA-MB-231; assay: Cytotoxicity against human MDA-MB-231 cells assessed as cell viability at 100 uM after 48 hrs under normoxic conditions by MTT assay (reference value: 100%); assay type: functional; details: MDA-MB-231, 48 h, read-out: Activity; in short: as §1
[27] = tested on: MDA-MB-231; assay: Cytotoxicity against human MDA-MB-231 cells assessed as cell viability at 100 uM after 48 hrs under hypoxic conditions by MTT assay (reference value: 100%); assay type: functional; details: MDA-MB-231, 48 h, read-out: Activity; in short: as §1
[28] = tested on: PC-3; assay: Cytotoxicity against human PC3 cells assessed as cell viability at 200 uM after 48 hrs under hypoxic conditions by MTT assay (reference value: 100%); assay type: functional; details: PC-3, 48 h, read-out: Activity; in short: as §1
[29] = target: Carbonic anhydrase 2 (Homo sapiens, UniProt P00918); assay: Inhibition of carbonic anhydrase 2 (unknown origin) preincubated for 15 mins by stopped flow CO2 hydration assay

Chain of Carbonic anhydrase 12 (O43570 whole entry): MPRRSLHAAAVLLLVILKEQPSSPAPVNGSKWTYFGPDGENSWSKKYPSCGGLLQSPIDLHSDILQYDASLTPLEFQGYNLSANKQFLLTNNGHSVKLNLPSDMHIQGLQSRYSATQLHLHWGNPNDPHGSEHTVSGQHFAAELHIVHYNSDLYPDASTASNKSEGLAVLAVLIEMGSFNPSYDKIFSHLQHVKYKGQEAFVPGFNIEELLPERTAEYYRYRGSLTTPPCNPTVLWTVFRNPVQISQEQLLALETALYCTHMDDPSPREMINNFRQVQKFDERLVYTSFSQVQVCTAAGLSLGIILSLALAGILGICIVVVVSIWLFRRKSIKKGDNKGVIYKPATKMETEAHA
Chain of Carbonic anhydrase 1 (P00915 whole entry): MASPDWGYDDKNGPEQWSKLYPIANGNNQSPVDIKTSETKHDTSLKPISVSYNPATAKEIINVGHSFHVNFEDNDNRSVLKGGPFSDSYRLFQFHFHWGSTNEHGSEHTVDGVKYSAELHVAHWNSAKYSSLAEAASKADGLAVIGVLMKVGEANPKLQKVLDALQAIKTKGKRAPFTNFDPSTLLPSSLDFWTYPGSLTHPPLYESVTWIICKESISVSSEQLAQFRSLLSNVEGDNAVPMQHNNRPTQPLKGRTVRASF

NS(=O)(=O)c1cc(NC(=O)Nc2ccc3c(c2)OCO3)c(O)c([N+](=O)[O-])c1
viability at 30 µM [1]: 105% | viability at 200 µM [2]: 60.4% | Activity [3]: Dose-dependent effect | IC50 [3]: > 200000 nM | Ki [4]: 250 nM | viability at 100 µM [5]: 65.9% | Ki [6]: 150 nM | Activity [7]: Dose-dependent effect | IC50 [7]: > 200000 nM | viability at 100 µM [8]: 22.8% | Activity [9]: Dose-dependent effect | IC50 [9]: > 200000 nM | Activity [10]: Dose-dependent effect | IC50 [10]: > 200000 nM | Activity [11]: Dose-dependent effect | IC50 [11]: 79500 nM | Activity [12]: Dose-dependent effect | IC50 [12]: > 200000 nM | viability at 200 µM [13]: 67.5% | viability at 100 µM [14]: 77.5% | viability at 30 µM [15]: 28.3% | Ratio Ki [16]: 30 | viability at 200 µM [17]: 103% | viability at 30 µM [18]: 80.1% | viability at 30 µM [19]: 101% | viability at 30 µM [20]: 105% | viability at 30 µM [21]: 71.5% | viability at 200 µM [22]: 24.6% | viability at 100 µM [23]: 62.7% | viability at 200 µM [24]: 61.6% | Ki [25]: > 50000 nM | viability at 100 µM [26]: 95% | viability at 100 µM [27]: 92.2% | viability at 200 µM [28]: 70.2%

NS(=O)(=O)c1cc(NC(=O)Nc2ccc(C(F)(F)F)cc2)c(O)c([N+](=O)[O-])c1
Ki [4]: 950 nM | Ki [6]: 630 nM | Ki [29]: 200 nM

NS(=O)(=O)c1cc(NC(=O)NCCc2ccccc2)c(O)c([N+](=O)[O-])c1
viability at 30 µM [1]: 108% | viability at 200 µM [2]: 80.7% | Activity [3]: Dose-dependent effect | IC50 [3]: > 200000 nM | Ki [4]: 310 nM | viability at 100 µM [5]: 68.5% | Ki [6]: 110 nM | Activity [7]: Dose-dependent effect | IC50 [7]: > 200000 nM | viability at 100 µM [8]: 57.3% | Activity [9]: Dose-dependent effect | IC50 [9]: 194000 nM | Activity [10]: Dose-dependent effect | IC50 [10]: > 200000 nM | Activity [11]: Dose-dependent effect | IC50 [11]: > 200000 nM | Activity [12]: Dose-dependent effect | IC50 [12]: > 200000 nM | viability at 200 µM [13]: 48.2% | viability at 100 µM [14]: 62.7% | viability at 30 µM [15]: 76.7% | Ratio Ki [16]: 28 | viability at 200 µM [17]: 85.1% | viability at 30 µM [18]: 115% | viability at 30 µM [19]: 85.2% | viability at 30 µM [20]: 72% | viability at 30 µM [21]: 97.6% | viability at 200 µM [22]: 53.8% | viability at 100 µM [23]: 85.8% | viability at 200 µM [24]: 63.5% | viability at 100 µM [26]: 107% | viability at 100 µM [27]: 79.8% | viability at 200 µM [28]: 61.9%

NS(=O)(=O)c1cc(NC(=O)NCc2ccco2)c(O)c([N+](=O)[O-])c1
Ki [4]: 530 nM | Ki [6]: 390 nM | Ki [25]: > 50000 nM

Reference: ChEMBL document CHEMBL4261658, “4-Hydroxy-3-nitro-5-ureido-benzenesulfonamides Selectively Target the Tumor-Associated Carbonic Anhydrase Isoforms IX and XII Showing Hypoxia-Enhanced Antiproliferative Profiles” (J Med Chem, 2018)
